Source: PubChem (several laboratories)
G6PDH CS – L. mesenteroides G6PDH inhibitors, counter-screen for G6PDH-coupled screening assays, biochemical, Leuconostoc mesenteroides enzyme. glucose-6-phosphate dehydrogenase [Leuconostoc mesenteroides]. Purified L. mesenteroides G6PDH, diaphorase/resazurin coupled fluorescence, 45 min. inhibition, % at 5 µM. 0.12% of 200,000 active
Diaph inh CS – diaphorase inhibitors and chemical oxidizers, primary screen, counter-screen for diaphorase-coupled primary assays, biochemical, uHTS, resorufin fluorescence. diaphorase resazurin-to-resorufin fluorescence, NADH, 16 min; bacterial (C. kluyveri) enzyme, not human. inhibition, % at 20 µM. 0.69% of 190,000 active. AID 1217, 2008;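 active = primary screen inhibition at 20 µM above a set limit, cut at about 50% in these data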
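Test system: Clostridium kluyveri diaphorase enzyme / Quantity: diaphorase at 0.14 U/mL in enzyme working solution / Incubation: 16-min room-temperature incubation before reading / Benchmarks: NADH-free wells as positive control, DMSO-only neutral wells / Signal: resorufin fluorescence 544/590 nm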
Diaph act CS – compounds boosting diaphorase resazurin reduction – biochemical, uHTS, resorufin fluorescence, counter-screen for diaphorase-coupled primary assays, primary screen; Diaphorase/resazurin coupled assay, 16 min; stronger effect = higher value; 1 = vehicle wells, 0 = NADH-free wells; activation factor at 20 µM; 0.005% of 190,000 active;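 active = diaphorase activity raised at least twofold by the compound at 20 µM; inactive = activation factor below 2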
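Measured by – red resorufin fluorescence at 544/590 nm excitation/emission · Test system – Clostridium kluyveri diaphorase, purified enzyme · Incubation – reaction time 16 min, room temperature · Buffer or medium – 50 mM HEPES pH 7.4 with 4.542 mM MgCl2, 0.005% Tween 20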
WT yeast gro inh – growth inhibition of WT strain, primary screen, mitochondrial fusion inhibitor project, WT and mutant strains, chemical genetic | 2.1% of 190,000 active | inhibition, % at 10 µM | mitochondrial fusion phenotypic screen; in the data active = inhibition above about 58%; tested in S. cerevisiae
L major viab – Leishmania major promastigote growth inhibition, primary screen; Leishmania major promastigotes, resazurin fluorescence viability; inhibition, % at 10 µM; 9% of 200,000 active; AID 1063, 2008;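 also: promastigotes grown with compound for 44 hours at 28 °C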
Each line names hits and unclear results; the compound was inactive in the other large screens. This is a sample that favours compounds with a hit; in the whole collection about 11% have one here. Rule as the data show it, unless noted: active = inhibition above about 50%; inactive = the rest.

COc1cccc(C(=O)Nc2ccc(C(F)(F)F)n(C)c2=O)c1	none
O=C(NCC1CCCO1)c1cc(C(=O)C2CCCCC2)c[nH]1 (stereo not drawn)	none
O=c1cc(-c2ccccc2Cl)oc2cc(O)cc(O)c12	none
COc1ccc(-c2nc3ccccc3s2)cc1O	WT yeast gro inh 59
CCN(CC)c1ccc(NC(=O)CN2CCN(c3ccc(F)cc3)CC2)cc1	L major viab 71.7 (no result: WT yeast gro inh)
Oc1ccc(Cl)cc1-c1cc(-c2ccco2)[nH]n1	L major viab 90
COc1cccc(N2CCN(c3ncnc4c3[nH]c3ccc(F)cc34)CC2C)c1 (stereo not drawn)	WT yeast gro inh 79, L major viab 100
CCOc1cc(CNC2CCCC2)ccc1OCc1ccccc1Cl	L major viab 100.2
CCN(CC)CCN(Cc1cc2cc3c(cc2[nH]c1=O)OCCO3)C(=S)NCC1CCCO1 (stereo not drawn)	none
Cc1ccc(N=Nc2c(O)n(CN3CCOCC3)c3ccccc23)cc1	none
Cc1ccc(Cn2c(CN(C)Cc3ccccc3)nc3c2c(=O)n(C)c(=O)n3C)cc1	L major viab 72.7
CCCSc1cc(NCCOC(C)=O)c([N+](=O)[O-])c2nonc12	L major viab 67.0
COc1ccc(CCNC(=S)Nc2ccc(OC)cc2)cc1	none
CC(C)Oc1ccc(C(CC(=O)O)NC(=O)c2cccs2)cc1 (stereo not drawn)	none
CCSc1ccccc1C(=O)Nc1ccc([N+](=O)[O-])cc1OC	none
CCOc1ccccc1OCCCOc1ccc(C)cc1Cl	none
CCOC(=O)c1c(NC(=O)c2cc3n(n2)C(C(F)(F)F)CC(c2cccs2)N3)sc(C)c1C (stereo not drawn)	none
O=C(NNC(=O)c1ccc2c(c1)OCO2)NC12CC3CC(CC(C3)C1)C2	none
COc1ccc(Cl)cc1NC(=O)CSc1nncn1-c1cccnc1	none
Cc1c(CN(C)C)c2c(n1Cc1ccccc1)C(=O)c1ccc(Br)cc1-2	WT yeast gro inh 82.2
Cn1c(-c2sc3cc(C(F)(F)F)cnc3c2-c2ccccn2)n[nH]c1=S	none
CCn1c2ccccc2c2nnc(NN)nc21	none
Cc1cc(C)cc(NC(=S)NCC2CCN(C(C)c3ccccc3)C2)c1 (stereo not drawn)	L major viab 71.8
O=C(c1ccc2nc(-c3ccco3)c(-c3ccco3)nc2c1)N1CCN(c2ncccn2)CC1	Diaph inh CS 66
Cc1c(CN(C)C)c2c(n1C)C(=O)c1ccc(Br)cc1-2	L major viab 69.8
CCCCC[n+]1ccn(C2=C([O-])c3ccccc3C(=O)/C2=N\S(=O)(=O)c2ccccc2)c1	G6PDH CS 55, L major viab 91
CCN1/C(=C/c2cc[n+](CCCS(=O)(=O)[O-])c3ccccc23)Sc2ccccc21	L major viab 100
CC1=Nc2ccccc2/C1=C/c1nc(-c2ccc(C)s2)oc1O	none
COc1ccccc1NS(=O)(=O)c1cc(NC(=O)C2CC2)ccc1N1CCOCC1	L major viab 88
CC(NC(=O)c1ccc(F)cc1)c1ccccc1 (stereo not drawn)	none
Cc1nccn1CC(=O)N/N=C/c1cccc(O)c1	L major viab 61.2
O=C(Nc1ccccc1Cl)c1cc[n+](Cc2ccc([N+](=O)[O-])cc2)cc1	none
COc1ccc([N+](=O)[O-])cc1NC(=O)CCN1CCN(c2ccccc2)CC1	none
CCOC(=O)N/N=C\c1ccc([N+](=O)[O-])o1	L major viab 98
COc1ccc(C2=NC(CO)(CO)CO2)cc1	none
O=C(CN1CCN(Cc2ccc3c(c2)OCO3)CC1)N1CCc2[nH]c3ccc(F)cc3c2C1	L major viab 99
Fc1ccc(NC(=S)Nc2ccccc2OC(F)F)cc1Cl	WT yeast gro inh 62
COc1ccc(CN2CCSCC2)cc1C	L major viab 78
COc1ccc([N+](=O)[O-])cc1NC(=O)CCSCCc1ccccn1	none
C/C(=N\N=C(/N)SC1CC(=O)N(c2cccc(Cl)c2)C1=O)c1cccs1 (stereo not drawn)	WT yeast gro inh 94
O=C(Nc1ccc(Cl)c(Cl)c1)OCc1cccnc1	WT yeast gro inh 79.0
CC1CC(C)CN(C(=O)/C=C/c2ccc([N+](=O)[O-])s2)C1 (stereo not drawn)	L major viab 98
CCN=C1SC(C(=O)Nc2ccc(OC)cc2)CC(=O)N1CC (stereo not drawn)	none
CCN1CCN(CCCNC(=O)c2cc3cc4ccc(OC)cc4nc3o2)CC1	L major viab 100.2
NNC(=O)c1ccc(COc2cccc3ccccc23)cc1	WT yeast gro inh 73
N=c1c2c(ncn1Cc1ccco1)Oc1c(ccc3ccccc13)C2c1ccccc1 (stereo not drawn)	WT yeast gro inh 69, L major viab 57
Cc1cc(NC(=O)CCSc2ccc(Cl)cc2)no1	none
Cc1ccc(-n2c(SCC(N)=O)nnc2-c2cccnc2)c(C)c1	none (no result: WT yeast gro inh)
CCOC(=O)c1c(C)[nH]c(C)c1C(=O)CSc1nnc(-c2ccncc2)n1C	WT yeast gro inh 65.1
Nc1nonc1C(=O)NCCNCc1ccccc1OCc1ccccc1F	none
CC(=O)N(c1ccc2oc(=O)sc2c1)S(=O)(=O)c1ccccc1	none
Cc1cc(N/N=C/c2ccc([N+](=O)[O-])o2)nc2ccccc12	L major viab 83.4
Cc1cccc(NC(=O)CC2C(=O)NCCN2C(=S)Nc2ccccc2)c1 (stereo not drawn)	none
O=c1c(C(c2ccccc2)c2c(O)sc3ccccc3c2=O)c(O)sc2ccccc12	none
CCCCCCCCCCCNC(=O)c1ccoc1C	none
CC(C(=O)N1CCCC1)N1CCN(c2ccccc2O)CC1 (stereo not drawn)	none
CCOc1ccccc1C(=O)N(C)Cc1cc2ccccc2[nH]c1=O	none
CN(Cc1ccccc1)c1nc(-c2cccc([N+](=O)[O-])c2)nc2ccccc12	L major viab 92
CC(C)Cc1cc(C(=O)N2N=C(C(F)F)CC2(O)C(F)F)c2ccccc2n1 (stereo not drawn)	none
COC(=O)CC1C(=O)NCCN1C(=S)Nc1ccccc1 (stereo not drawn)	none
O=C(Nc1cccs1)Nc1c(F)c(F)c(F)c(F)c1F	L major viab 55.1
Cc1nn(-c2ccccc2)c2c1C(c1ccc(Br)s1)C(C#N)=C(N)O2 (stereo not drawn)	L major viab 81
CCc1nnc(NC(=O)c2ccc(S(=O)(=O)N(CC)Cc3ccccc3)cc2)o1	WT yeast gro inh 63, L major viab 99
CCOC(=O)c1nn(-c2ccccc2)c2nnc(Cc3ccccc3)c(=O)n12	none
